Structures are written as SMILES.

Series [1] in a line: Volume of distribution at steady state in Sprague-Dawley rat at 2 mg/kg, iv and 5 mg/kg, po. In kind it is ADME, organism-based. The settings on record: in vivo, read-out: Vdss. The essentials:
(§1)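 Rats dosed iv 2 mg/kg (n = 2) or po 5 mg/kg (n = 3) in 10% NMP, 10% Cremophor, 80% pH 4.63 buffer. PK parameters derived from iv dosing, reported as mean ± SD.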

The nature of series [2]: Half life in rats after 2 mg/kg intravenous dose. In kind it is ADME, organism-based. Details: dose 2 mg/kg, route intravenous. The settings on record: Sprague-Dawley, rat, in vivo. The essentials:
as §1

Series [3] has as its target Beta-1 adrenergic receptor (Homo sapiens, UniProt P08588). Kind of series: Inhibition of beta-1 adrenoceptor.
In series [4] the target is G protein-coupled receptor kinase 5 (Homo sapiens) (UniProt P34947). The series is described as follows: Inhibition of human GRK5. As to conditions: concentration not given here. In a few lines:
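Selectivity screen run externally (Invitrogen SelectScreen). Percent inhibition measured at 1 μM compound, mean of 2 measurements.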

G protein-coupled receptor kinase 5 (Homo sapiens), sequence (P34947 whole entry, looked up): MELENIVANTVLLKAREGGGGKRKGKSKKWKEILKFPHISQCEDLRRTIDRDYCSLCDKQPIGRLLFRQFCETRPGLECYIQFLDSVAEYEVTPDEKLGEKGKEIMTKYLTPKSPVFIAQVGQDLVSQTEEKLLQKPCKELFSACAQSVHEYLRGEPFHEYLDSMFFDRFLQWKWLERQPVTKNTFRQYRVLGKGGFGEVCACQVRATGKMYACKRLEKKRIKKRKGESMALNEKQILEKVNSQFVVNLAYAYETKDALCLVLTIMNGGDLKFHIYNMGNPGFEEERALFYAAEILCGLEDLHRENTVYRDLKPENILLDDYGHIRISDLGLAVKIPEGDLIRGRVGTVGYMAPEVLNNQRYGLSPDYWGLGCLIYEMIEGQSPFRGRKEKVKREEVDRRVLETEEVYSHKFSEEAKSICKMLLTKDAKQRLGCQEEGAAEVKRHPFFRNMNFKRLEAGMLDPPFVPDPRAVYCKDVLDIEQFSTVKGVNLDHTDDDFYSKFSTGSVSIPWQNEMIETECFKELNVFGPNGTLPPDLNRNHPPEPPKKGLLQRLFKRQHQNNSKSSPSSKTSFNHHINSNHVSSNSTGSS
Beta-1 adrenergic receptor, sequence (P08588 whole entry): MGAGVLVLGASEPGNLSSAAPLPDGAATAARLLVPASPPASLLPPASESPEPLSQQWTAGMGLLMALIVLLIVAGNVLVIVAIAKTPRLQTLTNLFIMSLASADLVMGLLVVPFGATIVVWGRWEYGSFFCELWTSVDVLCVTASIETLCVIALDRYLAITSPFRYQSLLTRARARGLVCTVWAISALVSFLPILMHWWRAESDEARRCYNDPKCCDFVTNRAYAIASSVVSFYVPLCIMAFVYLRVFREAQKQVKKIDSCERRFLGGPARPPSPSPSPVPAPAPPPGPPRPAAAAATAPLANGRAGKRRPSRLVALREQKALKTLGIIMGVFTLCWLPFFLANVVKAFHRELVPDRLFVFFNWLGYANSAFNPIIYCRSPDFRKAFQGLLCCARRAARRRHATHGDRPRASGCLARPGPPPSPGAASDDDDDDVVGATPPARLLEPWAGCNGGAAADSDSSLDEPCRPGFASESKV

On to `NC(=O)c1cc(-c2ccnc(NC3CCCCC3)c2)nc(N2CCNCC2)c1`, for which the Vd in series [1] turned out to be 22 L/kg. Also, the half-life in series [2] was 3.8 h. This molecule yielded an IC50 in series [3] of 8.3 µM. For the same molecule, the inhibition in series [4] was 2%.

Usually half-life stands for the time in which the quantity being followed falls by half. A higher half-life goes with slow loss. In general, IC50 refers to the concentration at which inhibition is half-maximal. Lower therefore signals greater potency. Broadly, the inhibition is the relative decrease from the control value, in per cent. Low readings indicate little suppression, high ones strong suppression.

Source of the values: ChEMBL document CHEMBL1212911, “Identification of potent and selective amidobipyridyl inhibitors of protein kinase D” (J Med Chem, 2010).
